Experimental data published in ChEMBL document CHEMBL4152242, “Synthesis and biological activity of novel tert-butyl and tert-pentylphenoxyalkyl piperazine derivatives as histamine H3R ligands” (Eur J Med Chem, 2018).
Activity calls are given as the source filed them. The calls are words filed in the database; no cut-off is given here.

Tests used:
[1] = target: Histamine H3 receptor (Homo sapiens, UniProt Q9Y5N1); assay: Displacement of [3H]Nalpha-methylhistamine from recombinant human H3 receptor expressed in HEK293 cells after 90 mins by liquid scintillation counting method; assay type: cell-based
In short: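 Thawed, homogenized membranes from HEK-293 cells stably expressing full-length human H3R, incubated 90 min at RT with shaking with 2 nM [3H]Nα-methylhistamine (KD 3.08 nM) and 5–11 concentrations (0.01 nM–10 µM). Nonspecific binding with pitolisant 10 µM. GF/B filtration (0.3% PEI), ice-cold water washes, scintillation counting. Ki by Cheng-Prusoff; mean (95% CI), ≥3 experiments in at least duplicate.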

[2] = (§1) Antagonist activity at muscarinic receptor in guinea pig ileum assessed as carbachol-induced ileum contraction measured after 15 mins; settings: Cavia porcellus, 0.25 h; read-out: pA2 (converted)
In short: (§2)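 Male guinea-pig ileum (300-400 g), 2 cm segments in Krebs solution at 37°C, pH 7.4, O2/CO2 19:1, 0.5 g resting tension, 60 min equilibration. Cumulative agonist curves were run with histamine (10 nM–10 µM; H1) or carbachol (3 nM–3 µM; muscarinic), then repeated after 15 min with one antagonist concentration per tissue. Responses were taken as % of first-curve Emax, with pA2 from Schild analysis or pKB from the concentration ratio.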

[3] = target: Histamine H4 receptor (Homo sapiens, UniProt Q9H3N8); assay: Inhibition of human H4 receptor
[4] = tested on: Rattus norvegicus; assay: Reversal of RAMH-induced dipsogenia in Krf:(WI) WU rat assessed as inhibition of drinking response at 1.25 mg/kg, ip pretreated for 30 mins followed by RAMH stimulation for 20 mins measured for 30 mins relative to control; assay type: functional
In short: (§3)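 Male Wistar Krf:(WI) WU rats (<250 g), 6–8 per group. Compound, pitolisant or vehicle (1% Tween 80) given i.p. 30 min before RAMH 10 mg/kg i.p. Water intake measured for 30 min, starting 20 min after RAMH. Inhibition = 100 − (individual intake / RAMH-group intake) × 100. ED50 by log-probit with 95% CL; one-way ANOVA with Dunnett.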

[5] = tested on: Mus musculus; assay: Reversal of scopolamine-induced memory deficit in Albino Swiss CD-1 mouse assessed as increase in step through latency time at 2.5 to 30 mg/kg, ip treated for 1 hr before training followed by scopolamine challenge 30 mins before training measured 24 hrs after training trial by passive avoidance test; assay type: functional, organism-based
[6] = tested on: Rattus norvegicus; assay: Reversal of RAMH-induced dipsogenia in ip dosed Krf:(WI) WU rat assessed as inhibition of drinking response pretreated for 30 mins followed by RAMH stimulation for 20 mins measured for 30 mins; assay type: functional; in short: as §3
[7] = target: Histamine H1 receptor (Cavia porcellus) (UniProt P31389); assay: Agonist activity at H1 receptor in guinea pig ileum assessed as induction of ileum contraction measured after 15 mins
[8] = organism: Cavia porcellus; assay: Agonist activity at muscarinic receptor in guinea pig ileum assessed as induction of ileum contraction measured after 15 mins
[9] = organism: Cavia porcellus; assay: as §1; in short: as §2
[10] = Drug metabolism in human liver microsomes after 2 hrs by UPLC analysis; assay type: ADME, microsome; settings: read-out: Drug metabolism
In short: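 Incubation with human liver microsomes for 120 min; reaction mixture analysed by UPLC-MS, with MS fragmentation used to identify metabolites. In silico site-of-metabolism prediction run alongside.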

[11] = target: Histamine H1 receptor (Cavia porcellus) (UniProt P31389); assay: Competitive antagonist activity at H1 receptor in guinea pig ileum assessed as inhibition of histamine-induced ileum contraction measured after 15 mins
In short: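 Ileum from male guinea pigs cut into 2 cm segments in Krebs at 37°C, pH 7.4, O2/CO2 19:1, 0.5 g resting tension, equilibrated 60 min. Cumulative histamine curve (10 nM–10 µM), then 15 min with one antagonist concentration per tissue and a repeat curve. Responses are % of first-curve max. pA2 comes from Schild analysis if slope ≈1, otherwise pKB from concentration ratio; 4–8 repeats.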

[12] = target: Histamine H1 receptor (Cavia porcellus) (UniProt P31389); assay: Antagonist activity at H1 receptor in guinea pig ileum assessed as inhibition of histamine-induced ileum contraction measured after 15 mins; in short: as §2
[13] = tested on: Mus musculus; assay: Reversal of scopolamine-induced memory deficit in Albino Swiss CD-1 mouse assessed as increase in step through latency time at 2.5 to 30 mg/kg, ip treated for 1 hr prior to testing followed by scopolamine challenge measured after 30 mins by passive avoidance test; assay type: functional, organism-based
[14] = tested on: Mus musculus; assay: Anticonvulsant activity in ip dosed maximal electroshock induced seizure TO mouse model assessed as suppression of tonic hind limb extension pretreated for 30 to 45 mins followed by maximal electroshock induction; assay type: functional, organism-based
[15] = tested on: Mus musculus; assay: Anticonvulsant activity in maximal electroshock induced seizure TO mouse model assessed as suppression of tonic hind limb extension at 10 mg/kg, ip pretreated for 30 to 45 mins followed by maximal electroshock induction; assay type: functional, organism-based
[16] = tested on: Mus musculus; assay: Toxicity in TO mouse model assessed as mortality at 10 mg/kg, ip; assay type: organism-based; settings: in vivo

Chain of Histamine H1 receptor (Cavia porcellus) (P31389 whole entry): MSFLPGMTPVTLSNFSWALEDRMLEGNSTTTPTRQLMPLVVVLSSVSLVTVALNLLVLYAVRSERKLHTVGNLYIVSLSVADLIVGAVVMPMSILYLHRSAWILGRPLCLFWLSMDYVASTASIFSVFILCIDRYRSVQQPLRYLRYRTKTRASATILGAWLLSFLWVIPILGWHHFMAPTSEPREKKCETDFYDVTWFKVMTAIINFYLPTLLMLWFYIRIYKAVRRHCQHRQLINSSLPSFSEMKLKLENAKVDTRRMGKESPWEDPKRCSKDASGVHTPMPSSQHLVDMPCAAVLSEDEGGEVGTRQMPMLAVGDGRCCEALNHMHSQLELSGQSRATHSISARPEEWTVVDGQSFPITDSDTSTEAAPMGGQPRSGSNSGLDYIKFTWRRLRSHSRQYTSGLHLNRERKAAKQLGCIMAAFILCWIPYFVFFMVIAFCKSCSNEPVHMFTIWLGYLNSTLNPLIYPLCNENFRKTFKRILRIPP
Chain of Histamine H3 receptor (Q9Y5N1 whole entry): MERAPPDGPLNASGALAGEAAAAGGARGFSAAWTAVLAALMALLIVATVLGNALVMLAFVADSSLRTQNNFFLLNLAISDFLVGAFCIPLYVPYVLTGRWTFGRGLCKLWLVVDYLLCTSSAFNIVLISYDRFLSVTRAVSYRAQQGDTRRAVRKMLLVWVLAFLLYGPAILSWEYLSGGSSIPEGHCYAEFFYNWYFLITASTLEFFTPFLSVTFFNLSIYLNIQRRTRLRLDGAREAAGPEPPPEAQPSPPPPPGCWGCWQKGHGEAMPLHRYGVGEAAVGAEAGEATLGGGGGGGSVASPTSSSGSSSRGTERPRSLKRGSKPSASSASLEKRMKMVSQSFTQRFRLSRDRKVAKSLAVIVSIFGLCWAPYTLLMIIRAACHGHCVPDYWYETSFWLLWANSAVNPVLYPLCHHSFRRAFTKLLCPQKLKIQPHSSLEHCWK

SMILES | Ki [1] | other results
CC(C)(C)c1ccc(OCCCCN2CCN(c3ccccn3)CC2)cc1 | 2.96 µM | –
CC(C)(C)c1ccc(OCCCCN2CCN(C(=O)C3CCCO3)CC2)cc1 (stereo not given) | > 10 µM | –
CCC(C)(C)c1ccc(OCCCCN2CCN(c3cccnc3)CC2)cc1 | > 10 µM | –
CN1[C@@H]2CC[C@H]1C[C@@H](OC(=O)C(CO)c1ccccc1)C2 (stereo not given in full) [ATROPINE] | – | Kb [2]: 0.00104 µM
CCC(C)(C)c1ccc(OCCCCN2CCN(c3ccccn3)CC2)cc1 | 0.482 µM | –
Clc1ccc(CCCOCCCN2CCCCC2)cc1 [PITOLISANT] | – | Ki [3]: > 100 µM; inhibition in vivo at 1.25 mg/kg [4]: 87.4%
CC(C)(C)c1ccc(OCCCN2CCN(C(=O)C3CCCO3)CC2)cc1 (stereo not given) | > 10 µM | –
CC(C)(C)c1ccc(OCCCCN2CCN(c3ccncc3)CC2)cc1 | 0.0378 µM | Activity [5]: Active; ED50 [6]: 10.7 mg/kg; inhibition [6]: Dose-dependent effect; Activity [7]: inactive; Activity [8]: inactive; inhibition [9]: Dose-dependent effect; pKb [9]: 6.39; metabolised at 2 h [10]: 30%; pKb [11]: 6.15; inhibition [12]: Dose-dependent effect; Activity [13]: inactive; Activity [14]: Dose-dependent effect
CCC(C)(C)c1ccc(OCCCN2CCN(c3cccnc3)CC2)cc1 | 3.65 µM | –
CCC(C)(C)c1ccc(OCCCN2CCN(c3ncccn3)CC2)cc1 | 5.41 µM | –
CCC(C)(C)c1ccc(OCCCN2CCN(c3ccncc3)CC2)cc1 | 0.0306 µM | Activity [15]: Active
CCC(C)(C)c1ccc(OCCCCN2CCN(c3ncccn3)CC2)cc1 | 2.26 µM | –
CC(C)(C)c1ccc(OCCCN2CCN(c3ccccn3)CC2)cc1 | > 10 µM | –
CC(C)(C)c1ccc(OCCCCN2CCN(c3ncccn3)CC2)cc1 | 0.883 µM | –
CC(C)(C)c1ccc(OCCCN2CCN(c3cnccn3)CC2)cc1 | 8.74 µM | –
CC(C)(C)c1ccc(OCCCN2CCN(c3cccnc3)CC2)cc1 | 8.16 µM | –
CCC(C)(C)c1ccc(OCCCCN2CCN(c3ccncc3)CC2)cc1 | 0.12 µM | Activity [15]: Active
O=C1NC(=O)C(c2ccccc2)(c2ccccc2)N1 [PHENYTOIN] | – | Activity [15]: Active; Activity [16]: Non-Toxic

Continued, in another order:

Ki [1] | SMILES | other results
3.83 µM | CC(C)(C)c1ccc(OCCCN2CCN(c3ncccn3)CC2)cc1 | –
> 10 µM | CCC(C)(C)c1ccc(OCCCN2CCN(C(=O)C3CCCO3)CC2)cc1 (stereo not given) | –
5.48 µM | CC(C)(C)c1ccc(OCCCCN2CCN(c3cnccn3)CC2)cc1 | –
> 10 µM | CCC(C)(C)c1ccc(OCCCCN2CCN(C(=O)C3CCCO3)CC2)cc1 (stereo not given) | –
0.016 µM | CC(C)(C)c1ccc(OCCCN2CCN(c3ccncc3)CC2)cc1 | Activity [15]: Active
0.022 µM | CC(C)(C)c1ccc(OCCCN2CCCCC2)cc1 | –
5.2 µM | CCC(C)(C)c1ccc(OCCCN2CCN(c3ccccn3)CC2)cc1 | –
6.21 µM | CCC(C)(C)c1ccc(OCCCN2CCN(c3cnccn3)CC2)cc1 | –
0.683 µM | CCC(C)(C)c1ccc(OCCCCN2CCN(c3cnccn3)CC2)cc1 | –
3.42 µM | CC(C)(C)c1ccc(OCCCCN2CCN(c3cccnc3)CC2)cc1 | –
